# From ChEMBL document CHEMBL1122671, “Anticonvulsant activity of some 4-aminobenzamides” (J Med Chem, 1984)
# Calls of active or inactive are those of the source.
# Columns and labels:
# Mus musculus [1] = assay: Anticonvulsant activity against scMet (subcutaneous metrazole) induced seizure in mice at 30 min; ++ = Activity at 300 mg/kg.; format: functional, organism-based; design: dose 300 mg/kg
# Mus musculus [2] = assay: Evaluated for toxicity by using rotarod test in mice at 4 hr; + = Activity at 600 mg/kg.; format: organism-based; design: dose 600 mg/kg; settings: in vivo
# How it was run: (§1)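 Neurotoxicity in male Carworth Farms number-one mice dosed ip in 30% PEG 400 at 30, 100, 300 and sometimes 600 mg/kg, tested 30 min or 4 h later. Mice placed on a 1-in. knurled rod rotating at 6 rpm; toxicity means failure to stay on the rod for 1 min. Scored by the lowest toxic dose; footnotes record loss of righting reflex or lethality.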
# Mus musculus [3] = assay: Anticonvulsant activity against scMet (subcutaneous metrazole) induced seizure in mice at 4 hr; + = Activity at 600 mg/kg.; format: functional, organism-based; design: dose 600 mg/kg
# Mus musculus [4] = assay: Anticonvulsant activity against MES (maximal electroshock) induced seizure in mice at 30 min; ++ = Activity at 300 mg/kg.; format: functional, organism-based; design: dose 300 mg/kg
# How it was run: (§2)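 Male Carworth Farms number-one mice received the compound ip in 30% polyethylene glycol 400. Doses were 30, 100 and 300 mg/kg, with 600 mg/kg in some cases. Maximal electroshock seizure protection was scored at 30 min and 4 h after dosing. Activity is coded by the lowest effective dose.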
# Mus musculus [5] = assay: Anticonvulsant activity against MES (maximal electroshock) induced seizure in mice at 4 hr; ++ = Activity at 300 mg/kg.; format: functional, organism-based; design: dose 300 mg/kg; how it was run: as §2
# Mus musculus [6] = assay: Evaluated for toxicity by using rotarod test at in mice 30 min; + = Activity at 600 mg/kg.; format: organism-based; design: dose 600 mg/kg; settings: in vivo, 0.5 h; how it was run: as §1
# Mus musculus [7] = assay: Evaluated for toxicity by using rotarod test at in mice 30 min; +++ = Activity at 100 mg/kg,*-Loss of righting reflex at less than 300 mg/kg; format: organism-based; settings: in vivo, 0.5 h; how it was run: as §1
# Mus musculus [8] = organism: Mus musculus; assay: Evaluation of inhibitory activity against scMet induced convulsions in mice; NA = No activity.; format: functional, organism-based
# Mus musculus [9] = assay: Evaluated for toxicity by using rotarod test in mice at 4 hr; ++ = Activity at 300 mg/kg.; format: organism-based; design: dose 300 mg/kg; settings: in vivo; how it was run: as §1
# Mus musculus [10] = assay: Anticonvulsant activity against MES (maximal electroshock) induced seizure in mice at 30 min; +++ = Activity at 100 mg/kg.; format: functional, organism-based; design: dose 100 mg/kg; how it was run: as §2
# Mus musculus [11] = assay: Anticonvulsant activity against scMet (subcutaneous metrazole) induced seizure in mice at 4 hr; ++ = Activity at 300 mg/kg.; format: functional, organism-based; design: dose 300 mg/kg
# [12] = Protective index (PI) which is defined as the ratio of TD50 to the ED50 (MES).; format: functional
# How it was run: (§3)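 Both values come from ip dosing in 30% PEG 400 to male Carworth Farms number-one mice and were derived by the graphical method.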
# Mus musculus [13] = organism: Mus musculus; assay: (§4) Evaluation of neurologic deficit by rotarod procedure in mice; format: functional
# How it was run: (§5)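 Male Carworth Farms number-one mice were dosed ip (30% PEG 400 vehicle) and placed on a 1-in. knurled plastic rod rotating at 6 rpm. Neurotoxicity meant failure to stay on the rod for 1 min. TD50 was determined graphically.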
# [14] = Protective index (PI) which is defined as the ratio of TD50 to the ED50 (ScMet).; format: functional; how it was run: as §3
# Mus musculus [15] = assay: Evaluated for toxicity by using rotarod test in mice at 4 hr; f = No activity at 100 mg/kg.; format: organism-based; design: dose 100 mg/kg; settings: in vivo; how it was run: as §1
# Mus musculus [16] = assay: Anticonvulsant activity against scMet (subcutaneous metrazole) induced seizure in mice at 30 min; +++ = Indicates activity at 100 mg/kg.; format: functional, organism-based; design: dose 100 mg/kg
# [17] = as §4; format: ADME, organism-based; settings: mouse, in vivo; how it was run: as §5
# Mus musculus [18] = assay: Anticonvulsant activity against scMet (subcutaneous metrazole) induced seizure in mice at 4 hr; f = No activity at 100 mg/kg.; format: functional, organism-based; design: dose 100 mg/kg
# Mus musculus [19] = assay: Anticonvulsant activity against MES (maximal electroshock) induced seizure in mice at 4 hr; f = No activity at 100 mg/kg.; format: functional, organism-based; design: dose 100 mg/kg; how it was run: as §2
# Mus musculus [20] = assay: Evaluated for toxicity by using rotarod test at in mice 30 min; +++ = Indicates activity at 100 mg/kg.; format: organism-based; design: dose 100 mg/kg; settings: in vivo, 0.5 h; how it was run: as §1
# Mus musculus [21] = assay: Evaluated for toxicity by using rotarod test at in mice 30 min; - indicates no activity at 600 mg/kg.; format: organism-based; design: dose 600 mg/kg; settings: in vivo, 0.5 h; how it was run: as §1
# Mus musculus [22] = assay: Anticonvulsant activity against scMet (subcutaneous metrazole) induced seizure in mice at 4 hr; - indicates no activity at 600 mg/kg.; format: functional, organism-based; design: dose 600 mg/kg
# How it was run: (§6)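 Male Carworth Farms number-one mice dosed ip (30% PEG 400) at 30, 100, 300 and in some cases 600 mg/kg. Pentylenetetrazole 85 mg/kg given sc as a 0.5% solution in the posterior midline, at 30 min or 4 h. Protection means no clonic spasm of at least 5 s within 30 min. Scored by the lowest protective dose.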
# Mus musculus [23] = assay: Evaluated for toxicity by using rotarod test in mice at 4 hr; - indicates no activity at 600 mg/kg.; format: organism-based; design: dose 600 mg/kg; settings: in vivo; how it was run: as §1
# Mus musculus [24] = assay: Anticonvulsant activity against MES (maximal electroshock) induced seizure in mice at 30 min; + indicates activity at 600 mg/kg.; format: functional, organism-based; design: dose 600 mg/kg
# How it was run: (§7)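 Male Carworth Farms number-one mice; compounds in 30% polyethylene glycol 400, given ip at 30, 100 and 300 mg/kg, some also at 600 mg/kg. Maximal electroshock challenge at 30 min or 4 h after dosing. Scored by the lowest dose giving protection (++++ 30, +++ 100, ++ 300, + 600 mg/kg; - none at 600).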
# Mus musculus [25] = assay: Anticonvulsant activity against scMet (subcutaneous metrazole) induced seizure in mice at 30 min; + indicates activity at 600 mg/kg.; format: functional, organism-based; design: dose 600 mg/kg; how it was run: as §6
# Mus musculus [26] = assay: Anticonvulsant activity against MES (maximal electroshock) induced seizure in mice at 4 hr; + indicates activity at 600 mg/kg.; format: functional, organism-based; design: dose 600 mg/kg; how it was run: as §7
# Mus musculus [27] = assay: Anticonvulsant activity against MES (maximal electroshock) induced seizure at dose 600 mg/kg in mice at 30 min; - = No activity at 600 mg/kg.; format: functional, organism-based; how it was run: as §2
# Mus musculus [28] = assay: Anticonvulsant activity against MES (maximal electroshock) induced seizure at dose 600 mg/kg in mice at 4 hr; - = No activity at 600 mg/kg.; format: functional, organism-based; how it was run: as §2
# Mus musculus [29] = assay: Anticonvulsant activity against scMet (subcutaneous metrazole) induced seizure at dose 600 mg/kg in mice at 4 hr; - = No activity at 600 mg/kg.; format: functional, organism-based
# Mus musculus [30] = assay: Anticonvulsant activity against scMet (subcutaneous metrazole) induced seizure at dose 300 mg/kg in mice at 30 min; ++ = Activity at 300 mg/kg.; format: functional, organism-based
# Mus musculus [31] = assay: Evaluated for toxicity by using rotarod test at dose 600 mg/kg in mice 30 min; - = No activity at 600 mg/kg.; format: organism-based; settings: in vivo, 0.5 h; how it was run: as §1
# Mus musculus [32] = assay: Evaluated for toxicity by using rotarod test in mice at 4 hr; - = No activity at 600 mg/kg.; format: organism-based; design: dose 600 mg/kg; settings: in vivo; how it was run: as §1
smiles,measurement,setting,value
Nc1ccc(C(=O)NCCc2ccccc2)cc1,Activity,Mus musculus [1],Activity at 300 mg/kg
same,Toxicity,Mus musculus [2],Activity at 600 mg/kg
same,Activity,Mus musculus [3],Activity at 300 mg/kg
same,Activity,Mus musculus [4],Activity at 300 mg/kg
same,Activity,Mus musculus [5],Activity at 300 mg/kg
same,Toxicity,Mus musculus [6],Activity at 600 mg/kg
CCCN(CCC)C(=O)c1ccc(N)cc1,Activity,Mus musculus [1],Activity at 100 mg/kg
same,Toxicity,Mus musculus [7],"Activity at 100 mg/kg,*-Loss of righting reflex at < 300 mg/kg"
same,ED50,Mus musculus [8],inactive
same,Toxicity,Mus musculus [9],"Activity at 100 mg/kg,*-Loss of righting reflex at < 300 mg/kg"
same,Activity,Mus musculus [10],Activity at 100 mg/kg
same,Activity,Mus musculus [11],Activity at 100 mg/kg
same,Activity,Mus musculus [5],Activity at 100 mg/kg
same,PI,[12],1.9
same,TD50,Mus musculus [13],116 mg/kg
CCCCCNC(=O)c1ccc(N)cc1,PI,[14],1.2
same,Toxicity,Mus musculus [15],No activity
same,Activity,Mus musculus [16],Activity at 100 mg/kg
same,TD50,[17],68.5 mg/kg
same,Activity,Mus musculus [10],Activity at 100 mg/kg
same,Activity,Mus musculus [18],No activity
same,Activity,Mus musculus [19],No activity
same,Toxicity,Mus musculus [20],activity at 100 mg/kg
same,PI,[12],1.6
CCC1(c2ccccc2)C(=O)NC(=O)NC1=O [PHENOBARBITAL],TD50,Mus musculus [13],69 mg/kg
CC(Cc1ccccc1)NC(=O)c1ccc(N)cc1 (configuration not stated),Toxicity,Mus musculus [21],Not toxic
same,Activity,Mus musculus [22],Not toxic
same,Toxicity,Mus musculus [23],Not toxic
same,Activity,Mus musculus [24],activity at 600 mg/kg
same,Activity,Mus musculus [25],activity at 600 mg/kg
same,Activity,Mus musculus [26],activity at 600 mg/kg
NC(=O)c1ccc(N)cc1,Activity,Mus musculus [27],Not toxic
same,Activity,Mus musculus [28],Not toxic
same,Activity,Mus musculus [29],Not toxic
same,Activity,Mus musculus [30],Activity at 300 mg/kg
same,Toxicity,Mus musculus [31],Not toxic
same,Toxicity,Mus musculus [32],Not toxic
